Measurements taken from ChEMBL document CHEMBL1132689, “New tetracyclic analogues of photochemotherapeutic drugs 5-MOP and 8-MOP: synthesis, DNA interaction, and antiproliferative activity” (J Med Chem, 1999).
Activity calls are given as the source filed them. No cut-off for these calls is given here.

Assays:
[1] = tested on: HL-60; assay: The compound was tested in vitro for growth inhibition against HL-60(human promyelocytic leukemia) cell line in the presence of UVA(ultra violet A irradiated); format: functional, cell-based; settings: HL-60, light or radiation study
[2] = tested on: HeLa; assay: The compound was tested in vitro for growth inhibition against HeLa(human cervix adenocarcinoma) cell line in the dark; format: functional, cell-based
[3] = tested on: Cavia porcellus; assay: The compound was tested for photo antiproliferative activity and ability to induce erythema on guinea pig skin; +++ = strong (without edema); format: functional, organism-based
Summary of the method: (§1)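 Depilated albino guinea pigs (outbred Dunkin-Hartley) given topical ethanol solution on skin, new compounds up to 50 μg cm-2, 5-MOP and 8-MOP at 10 μg cm-2; kept dark 45 min, then treated skin irradiated with 20 kJ m-2 UVA (lamps emitting over 90% at 365 nm); erythema scored after 48 h.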

[4] = tested on: HL-60; assay: The compound was tested in vitro for growth inhibition against HL-60(human promyelocytic leukemia) cell line in the dark; format: functional, cell-based
[5] = tested on: HeLa; assay: The compound was tested in vitro for growth inhibition against HeLa(human cervix adenocarcinoma) cell line in the presence of UVA(ultra violet A irradiated); format: functional, cell-based; settings: light or radiation study
Summary of the method: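 HeLa (F-12 with 10% heat-inactivated FCS) seeded 10^5/well for 24 h; medium changed to phenol red-free DMEM with test agent, 1 h later irradiated with UVA 0.793 J cm-2 at 365 nm; drug medium removed, cells kept 24 h in complete F-12; trypan blue viability; IC50 as 50% cell-number reduction versus control.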

[6] = species: Cavia porcellus; assay: The compound was tested for photo antiproliferative activity and ability to induce erythema on guinea pig skin; --- = absent; format: functional, organism-based; summary of the method: as §1
[7] = species: Cavia porcellus; assay: The compound was tested for photo antiproliferative activity and ability to induce erythema on guinea pig skin; +-- = mild; format: functional, organism-based; summary of the method: as §1

SMILES	IC50 [1]	IC50 [2]	Formation of erythema [3]	IC50 [4]	IC50 [5]	Formation of erythema [6]	Formation of erythema [7]
Cc1cc(=O)oc2c(OCCCN(C)C)c3oc4c(c3cc12)CCCC4	0.6 µM	> 20 µM	strong (without edema)	12.4 µM	1.2 µM	–	–
COc1c2occc2cc2ccc(=O)oc12 [METHOXSALEN]	5.4 µM	> 20 µM	Active	> 20 µM	10 µM	–	–
Cc1cc(=O)oc2cc3oc4ccccc4c3c(OCCCN(C)C)c12	0.73 µM	> 20 µM	–	9.2 µM	2.8 µM	inactive	–
COc1c2c(C)cc(=O)oc2cc2oc3c(c12)CCCC3	4.9 µM	> 20 µM	–	> 20 µM	4.6 µM	inactive	–
Cc1cc(=O)oc2c(O)c3oc4c(c3cc12)CCCC4	> 20 µM	> 20 µM	–	> 20 µM	> 20 µM	inactive	–
Cc1cc(=O)oc2cc3oc4c(c3c(OCCCN(C)C)c12)CCCC4	3.4 µM	> 20 µM	–	13.8 µM	3.7 µM	–	+--
Cc1cc(=O)oc2cc3oc4c(c3c(O)c12)CCCC4	7.3 µM	> 20 µM	–	> 20 µM	> 20 µM	inactive	–
COc1c2ccoc2cc2oc(=O)ccc12 [BERGAPTEN]	3.35 µM	> 20 µM	Active	> 20 µM	16.3 µM	–	–
Cc1cc(=O)oc2c(O)c3oc4ccccc4c3cc12	> 20 µM	> 20 µM	–	> 20 µM	> 20 µM	inactive	–
Cc1cc(=O)oc2c(OCCCN(C)C)c3oc4ccccc4c3cc12	0.6 µM	9.6 µM	–	4.2 µM	0.08 µM	inactive	–
Cc1cc(=O)oc2cc3oc4ccccc4c3c(O)c12	> 20 µM	> 20 µM	–	> 20 µM	> 20 µM	inactive	–
COc1c2oc(=O)cc(C)c2cc2c3c(oc12)CCCC3	3.5 µM	> 20 µM	–	> 20 µM	> 20 µM	inactive	–
COc1c2oc(=O)cc(C)c2cc2c1oc1ccccc12	6.4 µM	> 20 µM	–	> 20 µM	> 20 µM	inactive	–
COc1c2c(C)cc(=O)oc2cc2oc3ccccc3c12	4.5 µM	> 20 µM	–	> 20 µM	> 20 µM	inactive	–
